Compounds with a hit are over-represented: about 4.9% of the library has one in this group of screens.
STAT1 blocker: reduces IFN-gamma driven STAT1 reporter signal | actives 0.35% (n = 200,000) | AID 920 | inhibition, % at 5.5 µM | NIH 3T3 STAT1-luciferase reporter, luminescence;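 active = inhibition above a set limit, the mean inhibition across all tested compounds plus 3 SD, cut at about 34% in these data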;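 also: 0% = IFN-gamma with DMSO and 100% = IFN-gamma with 300 µM nifuroxazide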
NF-kB expr up: raises NF-kB expression in human neuronal cells. NF-kB reporter expression; active compounds read high. actives 1.6% (n = 190,000). AID 1239. fold change at 12.5 µM; in the data active = fold change above about 3.3
APP 5'UTR act: APP 5'UTR luciferase reporter activation. SH-SY5Y APP 5'UTR luciferase reporter, luminescence; zero percent = DMSO vehicle wells. actives 1% (n = 190,000). AID 1276. activation, % at 2 µM;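 active = activation above a set limit, based on mean plus 3 SD of controls, cut at about 140% in these data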
STAT1 activator: STAT1 signaling activation; NIH 3T3 STAT1-luciferase reporter, IFN-gamma, luminescence; 100% = IFN-gamma alone, no compound; activation (% of control), % at 5.5 µM; actives 2.6% (n = 200,000); AID 932;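 active = activation above the screen-wide mean activation plus 3 SD, cut at about 130% in these data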;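 also: raw ratio to IFN-gamma control signal so 100% means no change and 0% no light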
STAT3 act: increases IL-6 driven STAT3 reporter signal. U3A cells, IL-6 STAT3-luciferase reporter, luminescence; 100% = signal with IL-6 EC80 alone. activation (% of control), % at 5.6 µM. actives 0.91% (n = 190,000);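 active = activation above the screen-wide mean of compound activation plus 3 SD, cut at about 130% in these data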;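 also: 0% = background luminescence of wells with medium and substrate only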
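Material: STAT1-lacking human U3A cells, STAT3 luciferase reporter | Benchmarks: IL-6-only wells as 100% reference | Probe or stimulus: IL-6 (33 ng/mL) | Timing: Compound 1 h, then IL-6 6 h at 37 °C | Detection: Luminescence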
STAT3 inh: reduces IL-6 driven STAT3 reporter signal. actives 0.89% (n = 190,000). inhibition, % at 5.5 µM. U3A cells, IL-6 STAT3-luciferase reporter, luminescence; host cell line lacks STAT1. AID 862;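 active = inhibition above the mean inhibition across all screened compounds plus 3 SD, cut at about 44% in these data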;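 also: 0% = DMSO only wells and 100% = 100 µM nifuroxazide control wells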
* = called active by the depositor; x = no result given.

SMILES	STAT1 blocker	NF-kB expr up	APP 5'UTR act	STAT1 activator	STAT3 act	STAT3 inh
O=C(Nc1ccc(F)cc1)c1ccccc1S(=O)(=O)c1ccccc1[N+](=O)[O-]	2	1.2	-5	98	104	-7
CCOC(=O)NC(=O)c1cn(CCNCCO)c(=O)[nH]c1=O	1	0.96	3	96	100	5
Cc1cccc(NC(=O)C(=O)NCC2CCCO2)c1 (stereo not drawn)	-41	1.8	54	136*	104	0
CCOC(=O)C1(CCc2ccccc2)CCN(C(=O)CCn2cncn2)CC1	-46	x	41	139*	109	-5
COc1ccc(CNc2ccc(C)c(C)c2)cc1	-32	1.8	25	130*	105	0
CC1CCc2c(nc3sc4c(c3c2N)CCCC4)C1 (stereo not drawn)	-37	1.8	65	135*	110	-14
C=CCn1c(N)c(C(=O)Nc2ccc(C)cc2)sc1=S	-34	1.8	-8	131*	89	14
COc1cccc(NC(=S)NN=C2CCCCCC2)c1	-5	3.3*	25	104	97	9
Cc1ccc(/C=N/NC(=O)c2cccs2)s1	-29	2.6	43	126	102	2
Cc1cc(SCC(=O)Nc2cccc(S(=O)(=O)NC3=NCCCCC3)c2)c(C)cc1Br	0	3.4*	14	100	102	7
CCOC(=O)CCn1nc(-c2ccc(Cl)cc2)cc1N	-42	2.4	46	138*	94	12
COc1cccc(NC(=O)c2ccn(C)n2)c1	-34	2	62	126	113	-12
CCN(C(=O)/C=C/c1ccc2c(c1)OCO2)c1ccccc1	-10	1.5	-2	109	86	20
CCC(=O)c1ccc(/C=C/c2nc3ccccc3n2C)o1	-15	4.8*	125	112	70	40
Cc1cc(C)cc(NC(=O)CSc2nnc(-c3ccccc3C)o2)c1	5	4.2*	41	95	84	26
Cc1ccc(NC(=O)CSc2nnc(-c3cccs3)o2)cc1S(=O)(=O)N1CCCCC1	4	1	3	96	98	5
NC(=O)CCC(NC(=O)c1ccc(Cl)cc1)C(=O)O (stereo not drawn)	2	1.4	2	98	106	-1
CNc1ccc(/C=C(\C#N)c2ccccn2)cc1[N+](=O)[O-]	-42	1.8	125	139*	99	4
COc1cccc2cc(-c3ccccc3)c(=O)oc12	-48	4.7*	152*	142*	84	23
Cc1ccc(NC(=O)c2ocnc2C)cc1Cl	-49	2.7	73	145*	91	14
CC(C(=O)Nc1cc([N+](=O)[O-])ccc1Cl)N1CCN(c2ccc(O)cc2)CC1 (stereo not drawn)	11	1.1	-8	91	94	6
C=CCNC(=S)N/N=C/c1cccc([N+](=O)[O-])c1	-8	0.9	20	106	106	-6
Cc1cc(OCc2ccc(C(=O)NN=C3CCCC3)cc2)ccc1Cl	-34	1.3	-20	130*	110	-7
CCN(CC)S(=O)(=O)c1cc(C(=O)OCC(=O)NC(=O)c2cccn2C)ccc1C	3	1	8	97	96	12
CCOC(=O)C1(CC2CCCCO2)CCN(S(=O)(=O)c2c(C)nn(C)c2C)CC1 (stereo not drawn)	-1	0.99	-3	99	109	-2
SMILES	STAT1 blocker	NF-kB expr up	APP 5'UTR act	STAT1 activator	STAT3 act	STAT3 inh
CCOC(=O)C(=CNc1cc(C)nn1C(C)(C)C)C(=O)OCC	15	0.86	x	86	105	0
CC(C)N=C(NS(=O)(=O)NC(=O)c1ccccc1)c1ccccc1	-4	1.1	-15	103	87	24
CCCc1cc(=O)n2[nH]c(-c3ccccc3)cc2n1	-37	2.6	61	134*	122	-19
O=C(Cn1cnc([N+](=O)[O-])n1)NCc1ccccc1	0	1.1	31	100	97	11
Cc1ccc(OCC(=O)Nc2cccc(-c3nnc(-c4ccccc4)o3)c2)c(C)c1	-35	0.95	-5	132*	90	16
Cc1cc(NS(=O)(=O)c2ccc(Nc3nc(-c4sc(C)nc4C)cs3)cc2)no1	-1	1	9	101	101	-2

Source: PubChem
